Source: ChEMBL document CHEMBL1123134, “Diterpenoid sweeteners. Synthesis and sensory evaluation of stevioside analogues with improved organoleptic properties” (1985)

Key:
Type in all cases: functional
[1] = species: Homo sapiens; test: Sensory evaluation was done at a concentration of 250 p.p.m. against property of bitterness.
How it was run: (§1)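 Aqueous sample solutions were tasted at about pH 7, so carboxylic acids were in ionized form.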

[2] = species: Homo sapiens; test: Sensory evaluation was done at a concentration of 250 p.p.m. against property of sweetness.; how it was run: as §1
[3] = species: Homo sapiens; test: Sensory evaluation was done for sweetness at a concentration of 250 p.p.m. against sample intensity relative to 10% sucrose.
How it was run: (§2)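 Sweetness tasted in solutions held near pH ~7, so carboxylic acids are ionized. Potency is reported two ways: on a weight basis (Pw) and on a molar basis (Pm).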

[4] = species: Homo sapiens; test: Sensory evaluation was done at a concentration of 250 p.p.m. against other properties.; how it was run: as §1
[5] = species: Homo sapiens; test: Sensory evaluation was done for sweetness at a concentration of 250 p.p.m. against compound potency calculated on weight basis.; how it was run: as §2
[6] = species: Homo sapiens; test: Sensory evaluation was done for sweetness at a concentration of 250 p.p.m. against compound potency calculated on a molar basis.; how it was run: as §2
[7] = species: Homo sapiens; test: Sensory evaluation was done for sweetness at a concentration of 100000 p.p.m. against compound potency calculated on a molar basis.
How it was run: (§3)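 Solutions were tasted at about pH 7. Sweetness potency was expressed two ways: Pw, calculated on a weight basis, and Pm, calculated on a molar basis.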

[8] = species: Homo sapiens; test: Sensory evaluation was done at a concentration of 100000 p.p.m. against other properties.; how it was run: as §1
[9] = species: Homo sapiens; test: Sensory evaluation was done for sweetness at a concentration of 100000 p.p.m. against compound potency calculated on weight basis.; how it was run: as §3
[10] = species: Homo sapiens; test: Sensory evaluation was done at a concentration of 100000 p.p.m. against property of sweetness.; how it was run: as §1
[11] = species: Homo sapiens; test: Sensory evaluation was done at a concentration of 100000 p.p.m. against property of bitterness.; how it was run: as §1
[12] = species: Homo sapiens; test: Sensory evaluation was done for sweetness at a concentration of 100000 p.p.m. against sample intensity relative to 10% sucrose.; how it was run: as §2

Q: Which results are given for `COc1ccc(CCC(=O)c2c(O)cc(O[C@@H]3O[C@H](CO)[C@@H](O)[C@H](O)[C@H]3O[C@@H]3O[C@@H](C)[C@H](O)[C@@H](O)[C@H]3O)cc2O)cc1O` [NEOHESPERIDIN DIHYDROCHALCONE]?
A: Sensory evaluation [1]: 3; Sensory evaluation [2]: 81; Ip [3]: 1.2; Sensory evaluation [4]: 16; Pw [5]: 480; Pm [6]: 860

Q: How did the Pm [7] turn out when `OC[C@H]1O[C@@](CO)(O[C@H]2O[C@H](CO)[C@@H](O)[C@H](O)[C@H]2O)[C@@H](O)[C@@H]1O` [SUCROSE] was run?
A: 1

Q: What about the Sensory evaluation [8] of the same compound?
A: 0

Q: And the Pw [9]?
A: 1

Q: And the Sensory evaluation [10]?
A: 100

Q: What about the Sensory evaluation [11] of the same compound?
A: 0

Q: What about the Ip [12] of the same compound?
A: 1
